Reference: the RNAGym collection of RNA variant scans (doi:10.1126/science.aae0568)
Fewer inactive variants are shown than the library holds.

B1: tRNA (parent)
chain: GUUCCGUUGGCGUAAUGGUAACGCGUCUCCCUCCUAAGGAGAAGACUGCGGGUUCGAGUCCCGUACGGAACG

Variants of: B1
Assay: yeast fitness relative to wild type (ratio to wild type); higher = fitter; tRNA-Arg(CCU), competitive growth, 37 C, YPD
Summary of the method: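 Changes in genotype frequencies gave Darwinian fitness relative to wild type. Frequencies were read by 100-nucleotide paired-end sequencing of gene amplicons before and after pooled Saccharomyces cerevisiae strains, carrying tRNA-Arg(CCU) gene variants at the native locus, were competed in YPD at 37°C for 24 hours in six replicates. A genotype was kept only with ≥ 100 starting reads, and estimates < 0.5 were set to 0.5.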

| Variant | yeast fitness |
| --- | --- |
| U2A G9A A70C | 0.568 |
| U2C C29A G63A | ≤ 0.5 |
| U2A G38C A40C C49U | 0.527 |
| U2A C61U A70G | 0.571 |
| U2C A40G U54A | ≤ 0.5 |
| U2C C34G U59A | ≤ 0.5 |
| U2C C31G G58C G67C | 0.53 |
| U2C G18A U28C A42C G56C A65C | 0.61 |
| U2A U32C A57G | 0.652 |
| U2A G56A | 0.898 |
| U2A C49U C62U | 0.522 |
| U2A U8C A42U | 0.64 |
| U2C C29U G56A | 0.625 |
| U2C C11U G25U C29U G39A | ≤ 0.5 |
| U2A G25C A45U | 0.585 |
| U2A U28A A37C G58C A69G | ≤ 0.5 |
| U2C G9U A20C A57G A65C | ≤ 0.5 |
| U2A U16C A45C | 0.651 |
| U2C C46G G63A A70U | ≤ 0.5 |
| U2A G9A A37G G58A | ≤ 0.5 |
| U2C A21U U54G | ≤ 0.5 |
| U2C A40C A69C | 0.633 |
| U2C A40U G50A | 0.571 |
| U2A G17A A45G | 0.587 |

| Variant | yeast fitness |
| --- | --- |
| U2A U8C A15G | 0.667 |
| U2C G12A C24A U28A A42C U47G C49G | 0.582 |
| U2C C46U U59C | 0.705 |
| U2C C24U G25C U26A A57G | 0.878 |
| U2A U32A A65U A69C | ≤ 0.5 |
| U2A G6C C29A U59G | 0.603 |
| U2A U54C | 0.932 |
| U2A G48A A57U A65U C66A | ≤ 0.5 |
| U2C C11A C22G G41A A43C G51C C66U G67C | ≤ 0.5 |
| U2C C11A C22G G41A A43C G51C C66U G67U | 0.584 |
| U2C C11A G12A U35G U59A | ≤ 0.5 |
| U2A U13A U35G | ≤ 0.5 |
| U2A G10A U35C | ≤ 0.5 |
| U2A G17C C46U U59A | ≤ 0.5 |
| U2A U3C G6A U26C G56A | ≤ 0.5 |
| U2C A15C C24A G41C G68A | ≤ 0.5 |
| U2C A20U U28A G67U | 0.579 |
| U2C C29A A57C | ≤ 0.5 |
| U2A G6C U7C A15U U35C G41A C60A A65U A69G | ≤ 0.5 |
| U2C C46A | 0.942 |
| U2C C27G U28A A43U C61A C62U A65U A69C | ≤ 0.5 |
| U2A U32A A69C | 0.612 |
| U2C A37G G39A | ≤ 0.5 |
| U2A U19G C29G | ≤ 0.5 |

| Variant | yeast fitness |
| --- | --- |
| U2C A14C G39A A57U | ≤ 0.5 |
| U2C A14G G18A U32A A45C A69C | ≤ 0.5 |
| U2C C4U G25C C29U C66A | ≤ 0.5 |
| U2C C22G G51C A70G | ≤ 0.5 |
| U2C C60A C66U | 0.576 |
| U2C C11G C22G G56A G63A | ≤ 0.5 |
| U2C A14G C29A C33G C66A | ≤ 0.5 |
| U2A G9C U16G U32G U47A A57C C62U | ≤ 0.5 |
| U2C C61G A65U | 0.547 |
| U2C C55A A57C G67C G68A | 0.575 |
| U2C G9C A69C | 0.524 |
| U2A G25A U32C | 0.903 |
| U2A G25A A70U | 0.695 |
| U2A G9A C11U G51C C55U A69C A70U | ≤ 0.5 |
| U2A U13A U35G U64A A65C | ≤ 0.5 |
| U2A U3G C29G C30G C46G | 0.612 |
| U2A U3G C29G C30G C46A | ≤ 0.5 |
| U2C A14U | 0.764 |
| U2A G23C C31U | ≤ 0.5 |
| U2C C22U G38C C46U | ≤ 0.5 |
| U2C A14G G18A U32A U59A | ≤ 0.5 |
| U2A U28C G39A G68A | ≤ 0.5 |
| U2C C55A | 0.7 |
| U2A G9C U35A A36G | ≤ 0.5 |

| Variant | yeast fitness |
| --- | --- |
| U2C A57U C62U U64C | ≤ 0.5 |
| U2C G10A G12A G18C C33U A69C | ≤ 0.5 |
| U2A G23A G68U | ≤ 0.5 |
| U2A U47G C66U | ≤ 0.5 |
| U2C C27U A36C | ≤ 0.5 |
| U2C C27U A36G | 0.575 |
| U2C C66U | 0.968 |
| U2C C24G C29U C62G C66A | ≤ 0.5 |
| U2C C11U G56C C62U | ≤ 0.5 |
| U2C A14G G18A U32A G44A A65C | 0.539 |
| U2C C4U | 0.969 |
| U2A G48A G50C U59C C60A | ≤ 0.5 |
| U2C G10A U54A C62U C66A | ≤ 0.5 |
| U2C A42G | 0.821 |
| U2C A42U | 0.937 |
| U2C A42C | 0.914 |
| U2C C4A G17A C60G | ≤ 0.5 |
| U2A G9A U13A C24A | ≤ 0.5 |
| U2C G18A C24U | 0.529 |
| U2A U3C C24G C33G C66U | ≤ 0.5 |
| U2C C31A A70U | 0.76 |
| U2C C24U A57U | ≤ 0.5 |
| U2A G38C | 0.635 |
| U2C G12A G18C C33U C55U | ≤ 0.5 |

| Variant | yeast fitness |
| --- | --- |
| U2C C30G C33A | ≤ 0.5 |
| U2A U26A | 1.06 |
| U2C G18A A36C A45U C49G | ≤ 0.5 |
| U2A U8A C34A A65U | ≤ 0.5 |
| U2A U28A C55G | ≤ 0.5 |
| U2C G6A A42C C66U | ≤ 0.5 |
| U2A G9A A20C C24U C61G | ≤ 0.5 |
| U2C A40C G52C G67A | 0.56 |
| U2C A15C C29U | ≤ 0.5 |
| U2C A20U G38C | ≤ 0.5 |
| U2A G10A A20G U35C | ≤ 0.5 |
| U2A G68A | 0.825 |
| U2C A40C G52C | 0.528 |
| U2C C31A G38C G50A | 0.604 |
| U2A C66G | 0.715 |
| U2A C66U | 0.739 |
| U2C G6C | 0.861 |
| U2C G10C A21G | ≤ 0.5 |
| U2A U3A G51A C61G | 0.513 |
| U2A U16G G18C | 0.614 |
| U2A G41C U59A C61A C66U G68C | ≤ 0.5 |
| U2A U8A C33U A43U | ≤ 0.5 |
| U2A U28C C49U C62G | ≤ 0.5 |
| U2C A20C G68A | 0.614 |

| Variant | yeast fitness |
| --- | --- |
| U2A G18C | 0.592 |
| U2C | 1 |
| U2C G17A A43C C49U U54A G56C A65U A70C | ≤ 0.5 |
| U2C C29A C31A A40U C49U | 0.554 |
| U2C C61U G68A | ≤ 0.5 |
| U2C C31G U35A | ≤ 0.5 |
| U2A G9C U16G U32G G52A G63C | ≤ 0.5 |
| U2A U3A U16C C24U A69U | ≤ 0.5 |
| U2C G9U C61G | ≤ 0.5 |
| U2A G48C G50A | 0.732 |
| U2C G6A A57U C62U | ≤ 0.5 |
| U2A U8C G23A C29G | ≤ 0.5 |
| U2A U3G A36U | ≤ 0.5 |
| U2C C11U A21C U26C C49U A57U | ≤ 0.5 |
| U2A U47A A65C | ≤ 0.5 |
| U2A U13G U28A A36U A45U A57G | 0.59 |
| U2C C29U A37G C66U | 0.578 |
| U2C A21U C30U | ≤ 0.5 |
| U2C C29G | 0.626 |
| U2C C29A | 0.659 |
| U2C C29U | 0.81 |
| U2C A57U C62U | 0.549 |
| U2A U28C G41C U54A G67U | ≤ 0.5 |
| U2C C24G C46U | ≤ 0.5 |

| Variant | yeast fitness |
| --- | --- |
| U2A U16C C30A A43C | ≤ 0.5 |
| U2C C24G C61G | ≤ 0.5 |
| U2C C4A C11U C29U G67A A70U | ≤ 0.5 |
| U2C G12A U19C A21U G58C | 0.603 |
| U2C C4A U28C G44C | 0.601 |
| U2A G41A C66U | ≤ 0.5 |
| U2C C34A | 0.77 |
| U2A G23C C27U C31G A42C C61U | ≤ 0.5 |
| U2C G12C A14G C29U U59G G63C | ≤ 0.5 |
| U2A G23A C29G C49U | 0.575 |
| U2C A15C U19C C22G U59C C60G | ≤ 0.5 |
| U2A G6C G38A G68A | ≤ 0.5 |
| U2A U19C | 0.867 |
| U2A U16C U28A G50A | ≤ 0.5 |
| U2C C31G C55G | 0.569 |
| U2A U26C C55U | ≤ 0.5 |
| U2A U3A G63C | ≤ 0.5 |
| U2A G6C U7C G12A C30A G44A C66A | ≤ 0.5 |
| U2C A14U C29U | 0.626 |
| U2C A15U U16A | 0.62 |
| U2C C29A G44C C46G C62A | ≤ 0.5 |
| U2A G10C C27G G39U G50C G58A | ≤ 0.5 |
| U2C C29U G38C A43U U53G | ≤ 0.5 |
